2 molecules from ChEMBL document CHEMBL1132478, “Design and synthesis of novel alpha(1)(a) adrenoceptor-selective antagonists. 3. Approaches to eliminate opioid agonist metabolites by using substituted phenylpiperazine side chains” (J Med Chem, 1999) can be followed below.

Data set [1] is described as follows: oral bioavailability in dog. The conditions noted are these: in vivo. Format: ADME, organism-based, Canis lupus familiaris.
A short description of data set [2]: oral bioavailability in rat. It counts as ADME, organism-based. The following applies: in vivo. A digest of the protocol: (§1)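 In rats, the compound was given at 3 mg/kg iv and 10 mg/kg po. Plasma AUC was measured for each route, with oral bioavailability and plasma half-life derived from the plasma profiles.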
For data set [3], the species on record is Rattus norvegicus. Put plainly: Duration of action in rat. It counts as ADME, organism-based. The following applies: in vivo. The procedure, abridged: (§2)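 In rats, phenylephrine-induced contraction of the prostate was measured in vivo. Antagonist potency is expressed as AD₅₀ in µg/kg. Duration of action is given in hours.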
Data set [4] is described as follows: Plasma half life in dog. It counts as ADME, organism-based, Canis lupus familiaris.
Data set [5] is described as follows: Plasma half life in rat. Format: ADME, organism-based. A digest of the protocol: as §1
The target in data set [6] is T1, Alpha-1D adrenergic receptor (Homo sapiens, UniProt P25100).
T1 sequence (P25100 whole entry): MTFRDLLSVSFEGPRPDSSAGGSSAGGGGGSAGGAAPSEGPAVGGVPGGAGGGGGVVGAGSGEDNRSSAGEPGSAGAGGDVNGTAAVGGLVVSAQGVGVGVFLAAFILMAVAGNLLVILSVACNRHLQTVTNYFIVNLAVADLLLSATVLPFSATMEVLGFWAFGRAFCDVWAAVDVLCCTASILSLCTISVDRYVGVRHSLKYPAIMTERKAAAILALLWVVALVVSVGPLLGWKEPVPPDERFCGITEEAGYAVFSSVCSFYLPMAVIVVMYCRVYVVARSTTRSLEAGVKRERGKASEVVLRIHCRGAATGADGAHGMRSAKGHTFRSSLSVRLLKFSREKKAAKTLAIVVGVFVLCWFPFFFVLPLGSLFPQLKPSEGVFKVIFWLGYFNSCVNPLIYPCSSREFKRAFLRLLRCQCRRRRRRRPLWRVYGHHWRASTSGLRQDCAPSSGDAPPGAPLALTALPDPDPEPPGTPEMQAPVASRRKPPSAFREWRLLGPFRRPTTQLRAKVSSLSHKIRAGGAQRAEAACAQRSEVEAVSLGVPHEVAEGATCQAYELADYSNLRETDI
Description: In vitro binding affinity against Alpha-1D adrenergic receptor at recombinant human receptor. The following applies: in the assay text read “at recombinant human receptor” for “of human liver microsomes”. A digest of the protocol: (§3)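 Radioligand displacement on membranes from cultured cells expressing recombinant human α1a, α1b or α1d adrenoceptors, using [³H]prazosin as radioligand; Ki values reported.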
On the technique in general: Microsomes from liver hold many membrane-bound enzymes, among them those of drug oxidation.

Data set [7] has as its target T2, Alpha-1A adrenergic receptor (Rattus norvegicus) (UniProt P43140).
T2 sequence (whole entry): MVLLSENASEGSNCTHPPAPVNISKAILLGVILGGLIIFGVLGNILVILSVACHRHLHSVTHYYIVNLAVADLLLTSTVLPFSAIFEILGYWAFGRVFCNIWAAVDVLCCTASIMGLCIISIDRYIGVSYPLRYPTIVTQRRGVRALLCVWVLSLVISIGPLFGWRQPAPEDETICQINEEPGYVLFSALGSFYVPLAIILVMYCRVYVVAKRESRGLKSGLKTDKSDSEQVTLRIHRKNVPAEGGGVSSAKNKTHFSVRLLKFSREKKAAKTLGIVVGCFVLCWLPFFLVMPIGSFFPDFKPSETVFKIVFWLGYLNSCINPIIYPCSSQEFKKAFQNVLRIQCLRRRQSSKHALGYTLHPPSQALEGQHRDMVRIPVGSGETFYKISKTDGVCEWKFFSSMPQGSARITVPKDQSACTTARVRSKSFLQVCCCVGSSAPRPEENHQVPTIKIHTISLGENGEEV
Description: (§4) Binding affinity radioligand).

Data set [8] has as its target T3, Alpha-1A adrenergic receptor (Homo sapiens, UniProt P35348).
T3 sequence (P35348 whole entry): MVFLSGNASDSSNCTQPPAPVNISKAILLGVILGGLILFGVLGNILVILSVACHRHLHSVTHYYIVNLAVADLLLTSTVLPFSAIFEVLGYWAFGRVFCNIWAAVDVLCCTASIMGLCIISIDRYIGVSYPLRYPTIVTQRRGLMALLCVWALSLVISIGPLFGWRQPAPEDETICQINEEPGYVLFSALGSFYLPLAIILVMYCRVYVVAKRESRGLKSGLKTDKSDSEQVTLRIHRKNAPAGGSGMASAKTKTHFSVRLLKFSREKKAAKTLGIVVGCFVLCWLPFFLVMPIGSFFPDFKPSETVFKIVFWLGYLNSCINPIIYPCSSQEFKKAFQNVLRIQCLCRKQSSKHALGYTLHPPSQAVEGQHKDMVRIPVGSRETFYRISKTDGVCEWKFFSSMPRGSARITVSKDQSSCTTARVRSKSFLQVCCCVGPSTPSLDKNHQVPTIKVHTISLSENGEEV
Put plainly: In vitro binding affinity against Alpha-1A adrenergic receptor […]. The procedure, abridged: as §3

Data set [9] concerns the target Mu-type opioid receptor (Homo sapiens, UniProt P35372). Description: Binding affinity against opioid receptor using [3H]-DAMGO as radioligand.
For data set [10], the species on record is Rattus norvegicus. Description: Inhibition of phenylephrine induced contraction of the rat prostate. Format: functional, Prostate gland. The procedure, abridged: as §2
The nature of data set [11]: Fold selectivity against alpha 1A adrenergic receptor over alpha 2A, 2B and 2C adrenergic receptors. The procedure, abridged: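 Ki ratio derived from radioligand displacement at recombinant human adrenoceptors: α1a with [³H]prazosin, and α2a, α2b and α2c with [³H]rauwolscine, on membranes from cultured cells.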
For data set [12], the target named is T4, Alpha-1B adrenergic receptor (Homo sapiens, UniProt P35368).
T4 sequence (P35368 whole entry): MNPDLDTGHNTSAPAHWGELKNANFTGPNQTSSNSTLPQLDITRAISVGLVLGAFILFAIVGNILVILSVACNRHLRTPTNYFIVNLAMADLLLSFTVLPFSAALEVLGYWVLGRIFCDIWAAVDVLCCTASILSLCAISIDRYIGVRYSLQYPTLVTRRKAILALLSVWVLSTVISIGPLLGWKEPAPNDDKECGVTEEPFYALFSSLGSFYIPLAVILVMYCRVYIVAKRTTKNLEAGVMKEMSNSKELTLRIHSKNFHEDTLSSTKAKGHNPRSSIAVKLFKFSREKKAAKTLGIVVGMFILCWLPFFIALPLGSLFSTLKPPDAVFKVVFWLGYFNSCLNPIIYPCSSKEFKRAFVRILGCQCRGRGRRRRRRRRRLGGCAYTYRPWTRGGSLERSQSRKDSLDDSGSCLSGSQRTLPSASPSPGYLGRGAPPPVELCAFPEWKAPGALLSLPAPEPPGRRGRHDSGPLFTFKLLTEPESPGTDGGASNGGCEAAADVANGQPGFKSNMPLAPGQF
Put plainly: In vitro binding affinity against Alpha-1B adrenergic receptor at recombinant human receptor.

The target of data set [13] is Adrenergic receptor alpha-1 (Rattus norvegicus) (UniProt P15823+P23944+P43140). The description is as §4. It counts as protein assay.
Chain of Adrenergic receptor alpha-1 (Rattus norvegicus) (P15823 whole entry, looked up, one chain of several): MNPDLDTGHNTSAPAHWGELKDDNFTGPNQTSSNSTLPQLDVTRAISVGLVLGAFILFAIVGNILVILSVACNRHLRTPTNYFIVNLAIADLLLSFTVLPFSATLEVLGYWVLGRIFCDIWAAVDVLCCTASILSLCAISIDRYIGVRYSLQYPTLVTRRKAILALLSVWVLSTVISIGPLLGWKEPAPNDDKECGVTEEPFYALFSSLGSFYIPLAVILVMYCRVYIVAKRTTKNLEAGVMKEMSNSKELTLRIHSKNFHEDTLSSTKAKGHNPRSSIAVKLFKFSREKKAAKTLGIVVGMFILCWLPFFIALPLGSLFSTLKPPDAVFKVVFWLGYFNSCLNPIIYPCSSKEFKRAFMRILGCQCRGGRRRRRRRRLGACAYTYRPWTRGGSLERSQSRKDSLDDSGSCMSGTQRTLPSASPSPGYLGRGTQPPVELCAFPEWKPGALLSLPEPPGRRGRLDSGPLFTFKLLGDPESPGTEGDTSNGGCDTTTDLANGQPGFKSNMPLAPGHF
Chain of Adrenergic receptor alpha-1 (Rattus norvegicus) (P23944 whole entry, looked up, one chain of several): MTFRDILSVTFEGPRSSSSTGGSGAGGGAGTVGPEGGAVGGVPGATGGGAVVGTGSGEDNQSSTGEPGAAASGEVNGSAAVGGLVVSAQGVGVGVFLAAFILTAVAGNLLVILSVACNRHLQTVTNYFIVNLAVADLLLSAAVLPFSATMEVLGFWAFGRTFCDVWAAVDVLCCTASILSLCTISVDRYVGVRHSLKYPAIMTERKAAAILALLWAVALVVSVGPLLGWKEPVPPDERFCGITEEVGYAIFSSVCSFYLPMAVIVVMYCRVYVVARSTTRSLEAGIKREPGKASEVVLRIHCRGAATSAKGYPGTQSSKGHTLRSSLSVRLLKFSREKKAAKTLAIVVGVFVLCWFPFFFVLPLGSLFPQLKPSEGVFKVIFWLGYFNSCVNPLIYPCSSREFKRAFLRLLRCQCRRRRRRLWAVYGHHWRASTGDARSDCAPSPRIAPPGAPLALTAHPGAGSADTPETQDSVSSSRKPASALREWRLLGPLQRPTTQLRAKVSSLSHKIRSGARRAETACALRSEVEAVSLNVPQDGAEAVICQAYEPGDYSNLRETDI

As a reminder, the bioavailability is the share of a dose that reaches the circulation, judged against a reference dose that is usually intravenous. Read a low bioavailability as poor availability. The term half-life denotes the time needed for the level to fall by half in the phase considered. In general, Ki refers to a dissociation constant, usually derived from enzyme kinetics or from competition with a known ligand.

Molecules are shown by their SMILES. Values joined by “and” are separate entries in the source; they are usually repeats but may differ in a detail not shown here. Equal entries are not always repeated. A value given as a limit tells only on which side of the number the result lay.

Chain of Mu-type opioid receptor (P35372 whole entry): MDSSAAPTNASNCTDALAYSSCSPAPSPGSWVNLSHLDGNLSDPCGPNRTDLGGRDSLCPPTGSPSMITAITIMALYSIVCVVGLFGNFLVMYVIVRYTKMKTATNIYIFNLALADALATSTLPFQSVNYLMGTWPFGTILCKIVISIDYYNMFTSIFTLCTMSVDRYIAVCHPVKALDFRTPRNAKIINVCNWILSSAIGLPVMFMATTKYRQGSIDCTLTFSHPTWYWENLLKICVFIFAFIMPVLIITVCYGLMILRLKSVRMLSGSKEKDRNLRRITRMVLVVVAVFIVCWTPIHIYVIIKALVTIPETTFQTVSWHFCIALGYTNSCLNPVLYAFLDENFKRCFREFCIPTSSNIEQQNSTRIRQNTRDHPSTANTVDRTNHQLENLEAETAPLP

Turning to `COC(=O)C1=C(C)NC(=O)N(C(=O)NCCCN2CCN(c3ccccc3C(N)=O)CC2)C1c1ccc(F)c(F)c1` (configuration not stated), the bioavailability came to 4% in [1] and 13% in data set [2]. For the same molecule, the Duration of action in data set [3] is above 4 h. Also, the half-life in data set [4] was 2.4 h; in data set [5] it was 2 h. The Ki is 0.25 µM and 0.31 µM in [6]; 0.00012 µM and 0.00026 µM in data set [8]; above 30 µM in data set [9]; 0.19 µM and 0.135 µM in [12]. The same molecule displayed a Kb in data set [7] of 0.0003 µM. Moreover, the AD50 in [10] was found to be 0.022 mg/kg. Further, the Fold selectivity in data set [11] was above 3000.

Take `CCC1=C(C(N)=O)C(c2ccc(F)c(F)c2)N(C(=O)NCCCN2CCC(C(=O)OC)(c3ccccc3)CC2)C(=O)N1` (configuration not stated): the Duration of action in data set [3] was above 4 h. The Kb is 0.0004 µM in data set [7] and above 1 µM in [13]. Moreover, the AD50 in [10] came out at 0.02 mg/kg. The molecule also came in with a Fold selectivity in data set [11] above 3200.
